Experimental data collected from several papers.
Lines come from different studies, so protocols differ.
GPR84: G-protein coupled receptor 84 (GPR84, Homo sapiens, UniProt Q9NQS5)
Peroxisome proliferator-activated receptor alpha: Peroxisome proliferator-activated receptor alpha (Rattus norvegicus, UniProt P37230)

| Structure (SMILES) | target | test | setting | endpoint | result |
| --- | --- | --- | --- | --- | --- |
| CCCC[C@H](NC(=O)[C@H](CO)NC(=O)[C@H](Cc1ccc(O)cc1)NC(=O)[C@H](CO)NC(C)=O)C(=O)N[C@@H](CCC(=O)O)C(=O)N[C@@H](Cc1c[nH]cn1)C(=O)N[C@@H](C)C(=O)N[C@@H](CCCNC(=N)N)C(=O)N[C@@H](Cc1c[nH]c2ccccc12)C(=O)NCC(=O)N[C@@H](CCCCN)C(=O)N1CCC[C@H]1C(=O)N[C@H](C(=O)NCC(=O)N[C@@H](CCCCN)C(=O)N[C@@H](CCCCN)C(=O)N[C@@H](CCCNC(=N)N)C(N)=O)C(C)C | Melanocyte-stimulating hormone receptor (MC1R, Homo sapiens, UniProt Q01726) | cAMP, agonist |  | EC50 | 7.8 nM |
| CCC(C)N1CCCn2c1nc1c2c(=O)n(C)c(=O)n1C (centres unmarked) | Adenosine receptor A3 (ADORA3, Homo sapiens, UniProt P0DMS8) | ligand displacement, radioligand | cell membranes | Ki | > 10000 nM |
| CC(C)c1nc2cc(OCCCCN3CCN(c4cccc5c4OCCN5)CC3)ccc2s1 | D(2) dopamine receptor (DRD2, Homo sapiens, UniProt P14416) | cAMP, agonist, luciferase |  | EC50 | 2.8 nM |
| O=c1cc(NCCc2cccs2)[nH]c(=O)[nH]1 | GPR84 | cAMP, agonist |  | EC50 | 191 nM |
| CC(=O)N[C@H]1CSSC[C@@H](C(=O)N[C@H](Cc2c[nH]c3ccccc23)C(N)=O)NC(=O)[C@H](Cc2ccccc2)NC(=O)[C@H](CCCNC(=N)N)NC1=O | Melanocortin receptor 3 (MC3R, Homo sapiens, UniProt P41968) | ligand displacement, radioligand |  | IC50 | 1500 nM |
| Cc1cccc(Nc2cc(Cl)nc(SCC(=O)O)n2)c1C | Peroxisome proliferator-activated receptor alpha | reporter gene, agonist, luciferase |  | EC50 | 9500 nM |
| C=CC(=O)Nc1cc(Nc2nccc(-c3cn(C4CC4)c4ccccc34)n2)c(OC)cc1N(C)CCN(C)C | Epidermal growth factor receptor (EGFR, Homo sapiens, UniProt P00533) | enzyme activity, inhibitor, TR-FRET |  | IC50 | 3.39 nM |
| Cc1cc2nc3c(=O)[nH]c(=O)nc-3n(C[C@H](O)[C@H](O)[C@H](O)COP(=O)(O)OP(=O)(O)OC[C@H]3O[C@@H](n4cnc5c(N)ncnc54)[C@H](O)[C@@H]3O)c2cc1C | Probable ATP-dependent RNA helicase DDX6 (Homo sapiens, UniProt P26196) | binding | lysate | Kd | 77 nM |
| Cc1nc(-c2ccc(C(F)(F)F)cc2)sc1C(=O)NCc1ccc(OC(C)(C)C(=O)O)cc1 | Peroxisome proliferator-activated receptor alpha | reporter gene, agonist, luciferase |  | EC50 | 2200 nM |
| CC(C)(C)c1ccc(CCNc2cc(=O)[nH]c(=O)[nH]2)cc1 | GPR84 | cAMP, agonist |  | EC50 | 43.7 nM |
| CN1CCN(c2ccc(Nc3ncc4cc(C#N)c(=O)n(C5CCCC5)c4n3)cc2)CC1 | Maternal embryonic leucine zipper kinase (MELK, Homo sapiens, UniProt Q14680) | enzyme activity, inhibitor |  | IC50 | > 10000 nM |
